This is an account of results in paper PMC10756989 (Heliyon, 2023).

A short description of one test: Nitric oxide. Conditions: for NO IC50: 10 mM sodium nitroprusside, pH 7.4 PBS, 25 °C, 546 nm; for NO scavenging activity: Fig. 12. In outline: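 Test compound or Trolox reference at various concentrations, incubated 2 h with sodium nitroprusside in PBS. Griess reagent is added, with a further 5 min at 25 °C. Absorbance is read against a blank without test samples.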

For a further test, the target named is T1, pancreatic α-amylase (Homo sapiens, UniProt P04746).
T1 sequence (P04746 16-511): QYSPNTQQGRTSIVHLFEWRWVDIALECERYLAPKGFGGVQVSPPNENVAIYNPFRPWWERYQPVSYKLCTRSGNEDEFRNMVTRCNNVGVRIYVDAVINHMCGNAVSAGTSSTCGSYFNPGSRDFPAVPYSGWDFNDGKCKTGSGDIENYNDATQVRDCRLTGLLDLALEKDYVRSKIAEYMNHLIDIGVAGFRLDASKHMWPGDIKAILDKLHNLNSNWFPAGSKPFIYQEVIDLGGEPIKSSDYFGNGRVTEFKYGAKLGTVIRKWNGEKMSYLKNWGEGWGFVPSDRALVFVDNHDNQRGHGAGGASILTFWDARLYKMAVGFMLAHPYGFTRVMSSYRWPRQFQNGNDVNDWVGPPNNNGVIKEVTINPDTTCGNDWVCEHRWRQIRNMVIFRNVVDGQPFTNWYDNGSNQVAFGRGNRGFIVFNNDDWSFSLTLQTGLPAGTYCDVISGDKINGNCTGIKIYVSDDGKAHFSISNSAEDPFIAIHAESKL
Briefly: α-amylase enzyme inhibitory activity. The format is biochemical. To be noted: for percentage α-amylase inhibition: at 63 μg/mL, Fig. 5.

Another test is described as follows: Ferric. Conditions: for FRAP IC50: ferric reducing power, 63–500 μg/mL, 700 nm; for Fe^3+ reducing power: at 500 μg/mL, Fig. 14. A digest of the protocol: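 Potassium ferricyanide reduction: test compound or Trolox (63–500 μg/mL) with 200 mM phosphate buffer and 1 % K3Fe(CN)6, 50 °C, 25 min. Then TCA (0.1 g/mL) is added, the mix is diluted with water, and 0.1 % FeCl3 is added before reading. Reducing capacity is estimated from a gallic acid standard curve.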

Test [1] in a line: DPPH radical mopping capacity. Conditions: DPPH 300 μM in methanol, 30 min, 516 nm. A digest of the protocol: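 Test compound or Trolox reference (63–500 μg/mL) mixed with DPPH in methanol and kept in the dark at ambient temperature. Absorbance is read against a control without sample or Trolox.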
(In general: DPPH is a stable violet radical that fades when it is reduced.)

Another test deals with yeast α-glucosidase (Saccharomyces cerevisiae, UniProt P53341). Briefly: α-glucosidase enzyme inhibitory activity. The format is biochemical. Conditions: for α-glucosidase percentage inhibition: at 250 μg/mL.
Sequence of yeast α-glucosidase (P53341 whole entry): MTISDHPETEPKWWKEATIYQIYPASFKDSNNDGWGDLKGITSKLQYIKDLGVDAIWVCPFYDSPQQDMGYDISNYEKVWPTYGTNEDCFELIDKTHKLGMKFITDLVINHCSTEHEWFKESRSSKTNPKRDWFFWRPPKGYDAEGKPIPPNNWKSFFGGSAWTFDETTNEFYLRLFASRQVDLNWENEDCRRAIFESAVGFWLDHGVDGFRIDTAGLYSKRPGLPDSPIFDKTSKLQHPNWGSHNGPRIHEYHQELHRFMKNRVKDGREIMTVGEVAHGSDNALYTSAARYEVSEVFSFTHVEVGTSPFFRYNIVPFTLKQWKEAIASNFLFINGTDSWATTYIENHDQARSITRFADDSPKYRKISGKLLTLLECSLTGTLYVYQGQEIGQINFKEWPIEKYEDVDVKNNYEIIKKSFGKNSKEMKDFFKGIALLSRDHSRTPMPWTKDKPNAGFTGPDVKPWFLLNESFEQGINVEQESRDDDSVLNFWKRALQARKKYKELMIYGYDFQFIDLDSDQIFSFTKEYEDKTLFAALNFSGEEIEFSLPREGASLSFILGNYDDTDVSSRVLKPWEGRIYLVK

Structures are written as SMILES. pIC50: −log10 of the molar value.

In the case of `C[C@H]1O[C@H](O[C@H]2[C@H](O)[C@@H](O)[C@@H](O[C@H]3[C@H](O)[C@@H](O)C(O)O[C@@H]3CO)O[C@@H]2CO)[C@H](O)[C@@H](O)[C@@H]1N[C@H]1C=C(CO)[C@@H](O)[C@H](O)[C@H]1O` (stereo partly shown) [Acarbose, reference compound], in “Nitric oxide” (listed as Acarbose (Standard)), the “NO IC50” value was 109,59 μg/mL. In addition, the “percentage α-amylase inhibition” value on pancreatic α-amylase was “indistinguishable”. In addition, the “FRAP IC50” value in the test “Ferric” is given as 292,51 μg/mL. Besides, the “DPPH IC50” value in test [1] was 13,62 μg/mL.
As to `Cc1cc(C)c(/N=C/c2ccc3ccccc3c2)c(C)c1` [Compound L1, (E)-N-mesityl-1-(naphthalen-2-yl)methanimine], in the test “Nitric oxide”, the “NO IC50” value was 70,91 μg/mL. Besides, in the test “Nitric oxide” (at 63–250 μg/mL, versus other compounds and Trolox), the NO scavenging activity result is reported as “significantly higher”. For the same compound, at pancreatic α-amylase, the pIC50 was 3.67 and the “percentage α-amylase inhibition” value is on record as “indistinguishable”. In addition, the α-glucosidase percentage inhibition entry at yeast α-glucosidase (Fig. 6) was “did not exhibit statistically significant differences”. For the same compound, at yeast α-glucosidase (at 63–125 μg/mL, among the synthesised samples, Fig. 6), the α-glucosidase inhibitory effect result is reported as “significantly higher inhibitory effect”. Besides, in “Ferric”, the “Fe^3+ reducing power” value is reported as “slightly better abilities” and the “FRAP IC50” value is above 500 µg/mL. The “DPPH IC50” value in test [1] was 25,44 μg/mL.
Regarding `Cc1cccc(C)c1/N=C/c1ccc2ccccc2c1` [Compound L2, (E)-N-(2,6-dimethylphenyl)-1-(naphthalen-2-yl)methanimine], the “NO IC50” value in the test “Nitric oxide” was 119,68 μg/mL. Further, the NO scavenging activity result in the test “Nitric oxide” (at 500 μg/mL) was “lower compared with the other test compounds and standard”. Further, at pancreatic α-amylase, the pIC50 was below 2.71 and the “percentage α-amylase inhibition” value is “indistinguishable”. This compound gave a pIC50 against yeast α-glucosidase of 3.25. Further, the α-glucosidase percentage inhibition entry on yeast α-glucosidase (Fig. 6) was “did not exhibit statistically significant differences”. The α-glucosidase inhibitory activity entry at yeast α-glucosidase (at 500 μg/mL, compared with L1 and acarbose, Fig. 6) is on record as “significantly greater activity”. In “Ferric”, the “Fe^3+ reducing power” value is “slightly better abilities” and the “FRAP IC50” value is above 500 µg/mL. Moreover, the “DPPH IC50” value in test [1] was 35,69 μg/mL.
Take `CC(C)c1cccc(C(C)C)c1/N=C/c1ccc2ccccc2c1` [Compound L3, (E)-N-(2,6-diisopropylphenyl)-1-(naphthalen-2-yl)methanimine]: in “Nitric oxide”, the “NO IC50” value was 91,21 μg/mL. In addition, the pIC50 against pancreatic α-amylase is below 2.80; on yeast α-glucosidase, 3.19. Besides, in “Ferric”, the “FRAP IC50” value was above 500 µg/mL. The “DPPH IC50” value in test [1] was 67,81 μg/mL.
Consider `Cc1c(C)c2c(c(C)c1O)CCC(C)(C(=O)O)O2` (stereo not shown) [Trolox, reference compound], for which, in the test “Nitric oxide”, the “NO IC50” value is 109.59 µg/mL. The “FRAP IC50” value in “Ferric” stood at 292.51 µg/mL. Also, the “DPPH IC50” value in test [1] amounted to 13.62 µg/mL.

By pIC50 is commonly meant the IC50 on a negative log10 scale, so that one unit is a factor of ten. A low value points to a high IC50.
